High-throughput results deposited in PubChem by several laboratories.
An excerpt weighted towards active compounds, which were near 1.5% of everything screened.
PG9 binder: binders of HIV-1 gp120 antibody PG9, primary screen, biochemical, TR-FRET; inhibition, % at 6.7 µM; hit rate 0.43% among 360,000; TR-FRET gp120-PG9 antibody binding; in the data active = inhibition above about 8.5%
Rev-erbA mod: modulators of Rev-erb alpha DNA binding, primary screen, biochemical, FITC-DNA, fluorescence polarization, uHTS | hit rate 0.79% among 370,000 | Nuclear receptor subfamily 1 group D member 1 (Homo sapiens), P20393 | activity, % at 10 µM | Rev-erbα–FITC-DNA binding, 90 min;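 active = activity above about 14%, limit read from the data; passing the limit was not always enough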;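 note: 0% = DMSO wells with 35 nM protein and 100% = DMSO wells with 750 nM protein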
NR2E3 ag-1: inhibitors of NR2E3-RetCOR corepressor binding, primary screen, NR2E3 agonist project, biochemical, TR-FRET, GST-NR2E3, biotin-RetCOR; Photoreceptor-specific nuclear receptor (Homo sapiens), Q9Y5X4; 1536-well; inhibition of corepressor binding, % at 4.78 µM; hit rate 0.12% among 320,000;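 active = percent inhibition above the cutoff of mean plus 3 SD of all tested compounds, set per screening campaign, cut at about 20% in these data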;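 note: 0% = DMSO wells and 100% = biotin wells as full block of FRET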
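Material: NR2E3–RetCOR corepressor complex | Quantity: 1.35 nM GST-tagged NR2E3 final | Schedule: 5 h at 4 °C | Replication: Singlicate compound wells | Reagent: RetCOR corepressor, biotinylated, 7 nM | Controls: Biotin wells as high control, 0.6% DMSO wells as low control | Signal: TR-FRET, Eu(K)-anti-GST donor, streptavidin-D2 acceptor, ex 340, em 617/671 nm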
NR2E3 ag-2: NR2E3 agonists in two-hybrid cells, primary screen, cell-based, luminescence, CHO-S, Gal4-NCOR/VP16-NR2E3 | Photoreceptor-specific nuclear receptor (Homo sapiens), Q9Y5X4 | luciferase | inhibition of corepressor binding, % at 3.98 µM | hit rate 0.35% among 360,000 | AID 602229, 2012;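 active = inhibition above the mean of all tested compounds plus 3 SD, cut at about 70% in these data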;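 note: 0% = DMSO with NR2E3 transfected cells and 100% = cells lacking NR2E3 construct; higher means lower luciferase signal from less NR2E3 corepressor binding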
NR2E3 ag confirm: NR2E3 agonist confirmation in cells, cell-based, luminescence, CHO-S two-hybrid | shares compounds with NR2E3 ag-2 | CHO-S mammalian two-hybrid NR2E3-NCOR, luciferase luminescence | inhibition, % at 3.98 µM | hit rate 51% among 2,300 | AID 624378, 2012;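 active = average inhibition above a cutoff equal to the mean inhibition of all tested compounds plus one SD, cut at about 70% in these data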;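 note: 0% = DMSO in NR2E3 cells and 100% = DMSO in cells lacking NR2E3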
VP16 counter: GAL4-VP16 reporter modulators, confirmation, counter-screen for NR2E3 agonist project, cell-based, luminescence, CHO-S, high throughput. shares compounds with NR2E3 ag-2. CHO-S GAL4-VP16 luciferase reporter. inhibition, % at 3.98 µM. hit rate 29% among 2,300. AID 624379, 2012;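 active = mean inhibition above a cutoff equal to the average over all tested compounds plus one standard deviation, cut at about 70% in these data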;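 note: luciferase from a UAS reporter driven by GAL4-VP16 transactivation; 0% = DMSO with VP16-transfected cells and 100% = DMSO with cells lacking VP16; higher means less reporter light so more repression of VP16 activity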
Starred values were filed as active, the others as inactive; x = no result shown.

SMILES | PG9 binder | Rev-erbA mod | NR2E3 ag-1 | NR2E3 ag-2 | NR2E3 ag confirm | VP16 counter
CN(Cc1cccc(-c2ccncc2)c1)C(=O)Oc1ccc([N+](=O)[O-])cc1 | x | x | x | 90* | 81* | 74*
C#C[C@]1(O)C=C[C@H]2[C@@H]3CCC4=CC(=O)CC[C@@H]4[C@H]3CC[C@@]21CC | x | -1 | x | x | x | x
COc1ccc2c(c1)/C(=C/c1cnc[nH]1)C(=O)N2 | -14 | 1 | -11 | 81* | 86* | 25
O=c1cccc2n1C[C@H]1CNC[C@H]2C1 | x | -2 | x | x | x | x
CC(=O)O[C@H]1C[C@H](O[C@H]2[C@@H](O)C[C@H](O[C@H]3[C@@H](O)C[C@H](O[C@H]4CC[C@@]5(C)C(CCC6C5C[C@@H](O)[C@]5(C)[C@@H](C7=CC(=O)OC7)CC[C@]65O)C4)O[C@@H]3C)O[C@@H]2C)O[C@H](C)[C@H]1O[C@@H]1O[C@H](CO)[C@@H](O)[C@H](O)[C@H]1O (some centres undefined) | x | 0 | x | x | x | x
COc1cc(C2c3cc4c(cc3CC3COC(=O)C32)OCO4)cc(OC)c1O (centres undefined) | 0 | -2 | x | 30 | x | x
CC1=C(O)C(=O)C=C2C1=CC=C1C2(C)CCC2(C)C3CC(C)(C(=O)O)CCC3(C)CCC12C (centres undefined) | 1 | -10 | x | 99* | 95* | 77*
O=C1CN(O)C(c2ccccc2Cl)=c2cc(Br)ccc2=N1 | -1 | 6 | -1 | -5 | x | x
O=C1NC2C(=CC(O)C(O)C2O)c2cc3c(c(O)c21)OCO3 (centres undefined) | 0 | 0 | x | 102* | 100* | 99*
COc1ccc(-n2c(/C=C3\C(=O)Nc4ccccc43)nc3ccccc3c2=O)cc1 | -1 | 1 | 2 | -5 | x | x
CCCCn1c(NC(=O)c2ccc(Br)o2)c(C(=O)OCC)c2nc3ccccc3nc21 | -2 | -5 | 30* | -9 | x | x
O=c1[nH]sc2cc(F)ccc12 | 3 | 3 | x | 50 | 18 | -10
C[C@H]1CCC/C=C/[C@@H]2C[C@H](O)C[C@H]2[C@@H](O)/C=C/C(=O)O1 | -2 | -7 | x | 86* | 98* | 64
CC12CCC(C(Br)C1=O)C2(C)C (centres undefined) | x | 1 | x | x | x | x
C=C(C)C1CNC(C(=O)O)C1CC(=O)O (centres undefined) | x | -4 | x | x | x | x
Cc1ccc(-c2cc(-c3ccc(C)cc3)[n+](-c3ccccc3)c(-c3ccc(C)cc3)c2)cc1 | x | x | 2 | 100* | 100* | 96*
CC(C)NC(C)C | x | -1 | x | x | x | x
CC[C@@H]1C[C@H]2CC[C@H](O2)[C@H](C)C(=O)O[C@@H](C)C[C@@H]2CC[C@@H](O2)[C@@H](C)C(=O)O[C@H](C)C[C@H]2CC[C@H](O2)[C@H](C)C(=O)O[C@@H](C)C[C@@H]2CC[C@@H](O2)[C@@H](C)C(=O)O1 | 1 | -4 | x | x | x | x
COc1cccc(N=Nc2c(O)[nH]c(=S)[nH]c2=O)c1 | -10 | 5 | -1 | -24 | x | x
O=C1NC2C(=CC(O)C(O)C2O)c2cc3c(cc21)OCO3 (centres undefined) | 0 | 2 | x | 100* | 100* | 97*
O=[N+]([O-])c1ccc(N2CCOCC2)c2c1no[n+]2[O-] | -4 | 15 | x | 58 | 59 | 56
C[C@H]1C[C@@H](C)C(=O)[C@@H]([C@H](O)CC2CC(=O)NC(=O)C2)C1 | 1 | 4 | 0 | 101* | 100* | 94*
OCC(O)[C@H]1O[C@@H]2O[C@H](C(Cl)(Cl)Cl)O[C@@H]2[C@H]1O (some centres undefined) | x | -4 | x | x | x | x
CCOC(=O)[C@]12Cc3cc(Cl)ccc3[C@H]1N(C)C(=O)c1ccccc12 | -1 | -3 | x | -18 | x | x
CCC1C(c2cc(OC)c(OC)c(OC)c2)c2cc3c(cc2OC1N1CCCC1)OCO3 (centres undefined) | -1 | 6 | x | -12 | x | x
C=C[C@H]1CN2CC[C@H]1C[C@@H]2[C@H](O)c1ccnc2ccccc12 | x | 7 | x | x | x | x
